Results collected from several papers.
Protocols differ between the studies behind these lines.
Read-out: cell growth or viability

| Compound | cell line | test | setting | quantity | value |
| --- | --- | --- | --- | --- | --- |
| O=C1c2ccccc2-c2c3c(cc4ccnc1c24)OCO3 | T47D | MTT | 75 h | IC50 | 15900 nM |
| N.N.[Cl][Pt][Cl] | JVM-3 | ATP luminescence | 10 µM, 72 h | inhibition | 100% |
| C[S+]([O-])CCCCN=C=S (stereo not shown) | T47D | MTT | 24 h | IC50 | 30400 nM |
| COC(=O)c1cc(C(C)=NNc2nc(-c3ccc(S(=O)(=O)F)cc3)cs2)ccc1O | T47D | MTT | 96 h | IC50 | 26300 nM |
| Cc1ncsc1-c1ccc([C@H](C)NC(=O)[C@@H]2C[C@@H](O)CN2C(=O)[C@@H](c2cc(N3CCC(CN4CCC(OC5CC(Oc6cc(N7C8CCC7CN(c7cc(-c9ccccc9O)nnc7N)C8)ccn6)C5)CC4)CC3)no2)C(C)C)cc1 (stereo partly shown) | LNCaP | ATP luminescence | 7 days | IC50 | 3.2 nM |
| N#C[Se]Cc1cc(=O)oc2cc(O)ccc12 | T47D | SRB | – | GI50 | 35000 nM |
| CC(=O)c1c(C)c2cnc(Nc3ccc(C4CCN(CCS(C)(=O)=O)CC4)cn3)nc2n(C2CCCC2)c1=O | T47D | ATP luminescence | 72 h | IC50 | 177 nM |
| CC[C@@]1(O)C(=O)OCc2c1cc1n(c2=O)Cc2cc3ccccc3nc2-1 | MIA PaCa-2 | SRB | 48 h | IC50 | 151 nM |
| O=[N+]([O-])c1ccc(NCCCCCCN=C=S)c2nonc12 | T47D | MTT | 24 h | IC50 | 1200 nM |
| Cc1cc(=O)oc2cc(OCCCC[Se]C#N)ccc12 | MIA PaCa-2 | SRB | – | GI50 | 2600 nM |
